Results reported in ChEMBL document CHEMBL1128681, “Studies on the monoamine oxidase (MAO)-catalyzed oxidation of phenyl-substituted 1-methyl-4-phenoxy-1,2,3,6-tetrahydropyridine derivatives: factors contributing to MAO-A and MAO-B selectivity” (J Med Chem, 1995).

How the values were obtained:
[1] = substrate: COc1ccccc1OC1=CCN(C)CC1; experiment: (§1) Michaelis-Menten constant for Monoamine oxidase A-catalyzed oxidation (KM).
In short: (§2)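 MAO-A at 0.16 μM final, raised to 0.32 μM for one slowly oxidized substrate. The MAO-A preparation was diluted with 3 volumes of phosphate buffer just before use, and its activity was re-checked bimonthly with kynuramine at 30 °C. Substrates at 100–2000 μM in 100 mM sodium phosphate pH 7.4; initial rates by spectrophotometry. kcat and KM from double-reciprocal plots; kcat/KM as their ratio.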

[2] = substrate: COc1ccc(OC2=CCN(C)CC2)cc1; experiment: as §1; in short: as §2
[3] = substrate: COc1cccc(OC2=CCN(C)CC2)c1; experiment: as §1; in short: as §2
[4] = substrate: CN1CC=C(Cc2ccccc2)CC1; experiment: as §1; in short: as §2
[5] = substrate: CN1CC=C(Oc2ccc(Cl)cc2)CC1; experiment: as §1; in short: as §2
[6] = substrate: CN1CC=C(Oc2ccccc2-c2ccccc2)CC1; experiment: as §1; in short: as §2
[7] = substrate: CN1CC=C(Oc2cccc(-c3ccccc3)c2)CC1; experiment: as §1; in short: as §2
[8] = substrate: Cc1cccc(OC2=CCN(C)CC2)c1; experiment: as §1; in short: as §2
[9] = substrate: CN1CC=C(Oc2cccc([N+](=O)[O-])c2)CC1; experiment: as §1; in short: as §2
[10] = substrate: Cc1ccc(OC2=CCN(C)CC2)cc1; experiment: as §1; in short: as §2
[11] = substrate: CN1CC=C(Oc2cccc(Cl)c2)CC1; experiment: as §1; in short: as §2
[12] = substrate: CN1CC=C(Oc2ccccc2[N+](=O)[O-])CC1; experiment: as §1; in short: as §2
[13] = substrate: CN1CC=C(Oc2ccc([N+](=O)[O-])cc2)CC1; experiment: as §1; in short: as §2
[14] = substrate: Cc1ccccc1OC1=CCN(C)CC1; experiment: as §1; in short: as §2
[15] = substrate: CN1CC=C(Oc2ccccc2Cl)CC1; experiment: as §1; in short: as §2
[16] = substrate: COc1ccccc1OC1=CCN(C)CC1; experiment: (§3) Michaelis-Menten constant for Monoamine oxidase B catalyzed oxidation (KM).; set-up: species or system Bos taurus
In short: (§4)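 MAO-B at 0.08 μM final; activity was calibrated with MPTP at 30 °C and the preparation was stored at –15 °C. Substrate range 100–2000 μM in 100 mM sodium phosphate pH 7.4, with spectrophotometric initial oxidation rates. KM and kcat derived from double-reciprocal plots, and kcat/KM calculated from them.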

[17] = substrate: COc1ccc(OC2=CCN(C)CC2)cc1; experiment: as §3; set-up: species or system Bos taurus; in short: as §4
[18] = substrate: COc1cccc(OC2=CCN(C)CC2)c1; experiment: as §3; set-up: species or system Bos taurus; in short: as §4
[19] = substrate: CN1CC=C(Cc2ccccc2)CC1; experiment: as §3; set-up: species or system Bos taurus; in short: as §4
[20] = substrate: CN1CC=C(Oc2ccc(Cl)cc2)CC1; experiment: as §3; set-up: species or system Bos taurus; in short: as §4
[21] = substrate: CN1CC=C(Oc2ccccc2-c2ccccc2)CC1; experiment: as §3; set-up: species or system Bos taurus; in short: as §4
[22] = substrate: CN1CC=C(Oc2cccc(-c3ccccc3)c2)CC1; experiment: as §3; set-up: species or system Bos taurus; in short: as §4
[23] = substrate: Cc1cccc(OC2=CCN(C)CC2)c1; experiment: as §3; set-up: species or system Bos taurus; in short: as §4
[24] = substrate: CN1CC=C(Oc2cccc([N+](=O)[O-])c2)CC1; experiment: as §3; set-up: species or system Bos taurus; in short: as §4
[25] = substrate: Cc1ccc(OC2=CCN(C)CC2)cc1; experiment: as §3; set-up: species or system Bos taurus; in short: as §4
[26] = substrate: CN1CC=C(Oc2cccc(Cl)c2)CC1; experiment: as §3; set-up: species or system Bos taurus; in short: as §4
[27] = substrate: CN1CC=C(Oc2ccccc2[N+](=O)[O-])CC1; experiment: as §3; set-up: species or system Bos taurus; in short: as §4
[28] = substrate: CN1CC=C(Oc2ccc([N+](=O)[O-])cc2)CC1; experiment: as §3; set-up: species or system Bos taurus; in short: as §4
[29] = substrate: Cc1ccccc1OC1=CCN(C)CC1; experiment: as §3; set-up: species or system Bos taurus; in short: as §4
[30] = substrate: CN1CC=C(Oc2ccccc2Cl)CC1; experiment: as §3; set-up: species or system Bos taurus; in short: as §4

B1: Amine oxidase [flavin-containing] A (Homo sapiens) (protein)
chain: MENQEKASIAGHMFDVVVIGGGISGLSAAKLLTEYGVSVLVLEARDRVGGRTYTIRNEHVDYVDVGGAYVGPTQNRILRLSKELGIETYKVNVSERLVQYVKGKTYPFRGAFPPVWNPIAYLDYNNLWRTIDNMGKEIPTDAPWEAQHADKWDKMTMKELIDKICWTKTARRFAYLFVNINVTSEPHEVSALWFLWYVKQCGGTTRIFSVTNGGQERKFVGGSGQVSERIMDLLGDQVKLNHPVTHVDQSSDNIIIETLNHEHYECKYVINAIPPTLTAKIHFRPELPAERNQLIQRLPMGAVIKCMMYYKEAFWKKKDYCGCMIIEDEDAPISITLDDTKPDGSLPAIMGFILARKADRLAKLHKEIRKKKICELYAKVLGSQEALHPVHYEEKNWCEEQYSGGCYTAYFPPGIMTQYGRVIRQPVGRIFFAGTETATKWSGYMEGAVEAGERAAREVLNGLGKVTEKDIWVQEPESKDVPAVEITHTFWERNLPSVSGLLKIIGFSTSVTALGFVLYKYKLLPRS
For B1, the Km [1] was 75 µM, the kcat [1] was 0.95 s⁻¹ and the kcat/Km [1] was 12700 M⁻¹ s⁻¹. The Km [2] was 47 µM, the kcat [2] was 1.22 s⁻¹ and the kcat/Km [2] was 25800 M⁻¹ s⁻¹. It also gave a Km [3] of 176 µM, a kcat [3] of 8.2 s⁻¹ and a kcat/Km [3] of 46600 M⁻¹ s⁻¹. It also gave a Km [4] of 103 µM, a kcat [4] of 0.467 s⁻¹ and a kcat/Km [4] of 4600 M⁻¹ s⁻¹. For the same protein, the Km [5] was 63 µM, the kcat [5] was 3.15 s⁻¹ and the kcat/Km [5] was 50100 M⁻¹ s⁻¹. The Km [6] was 426 µM, the kcat [6] was 4.08 s⁻¹ and the kcat/Km [6] was 9580 M⁻¹ s⁻¹. It also gave a Km [7] of 232 µM, a kcat [7] of 21.5 s⁻¹ and a kcat/Km [7] of 92800 M⁻¹ s⁻¹. The Km [8] was 212 µM, the kcat [8] was 7.18 s⁻¹ and the kcat/Km [8] was 33900 M⁻¹ s⁻¹. For the same protein, the Km [9] was 174 µM, the kcat [9] was 4.95 s⁻¹ and the kcat/Km [9] was 28500 M⁻¹ s⁻¹. It also gave a Km [10] of 129 µM, a kcat [10] of 1.3 s⁻¹ and a kcat/Km [10] of 10000 M⁻¹ s⁻¹. The Km [11] was 82 µM, the kcat [11] was 5.97 s⁻¹ and the kcat/Km [11] was 72800 M⁻¹ s⁻¹. For the same protein, the Km [12] was 306 µM, the kcat [12] was 6.83 s⁻¹ and the kcat/Km [12] was 22300 M⁻¹ s⁻¹. For the same protein, the Km [13] was 169 µM, the kcat [13] was 1.37 s⁻¹ and the kcat/Km [13] was 8050 M⁻¹ s⁻¹. It also gave a Km [14] of 108 µM, a kcat [14] of 4.5 s⁻¹ and a kcat/Km [14] of 41700 M⁻¹ s⁻¹. For the same protein, the Km [15] was 83 µM, the kcat [15] was 3.4 s⁻¹ and the kcat/Km [15] was 41000 M⁻¹ s⁻¹.

B2: Amine oxidase [flavin-containing] B (Bos taurus) (protein)
chain: MSSKCDVVVVGGGISGMAAAKLLHDSGLNVIVLEARDRVGGRTYTLRNQKVKYVDLGGSYVGPTQNHILRLSKELGLETYKVNEVERLIHHTKGKSYPFRGSFPSVWNPITYLDHNNLWRTMDDMGREIPSDAPWKAPLAEQWDLMTMKELLDKICWTESSKQLAILFVNLCVTAEIHEVSALWFLWYVKQCGGTTRIFSTSNGGQERKFVGGSGQVSERIMDLLGDRVKLERPVIHIDQTGENVLVETLNHELYEAKYVISAVPPVLGMKIHFNPPLPMMRNQLITRVPLGSVIKSIVYYKEPFWRNMDYCGSMIIEGEEAPVAYALDDTKPDGSYPAIIGFILAHKARKLARLTKEERLKKLCDLYAKVLGSQEALHPVHYEEKNWCEEQYSGGCYTSYFPPGIMTQYGRVLRQPVGRIYFAGTETATHWSGYMEGAVEAGERAAREILHAMGKIPEDEIWLPEPESVDVPAKPITTTFLQRHLPSVPGLLKLIGLTTIFSATALGFLAHKRGLLVRI
Work on B2 yielded a Km [16] of 313 µM, a kcat [16] of 5.7 s⁻¹ and a kcat/Km [16] of 12400 M⁻¹ s⁻¹. The Km [17] was 474 µM, the kcat [17] was 5.9 s⁻¹ and the kcat/Km [17] was 12400 M⁻¹ s⁻¹. For the same protein, the Km [18] was 337 µM, the kcat [18] was 4.05 s⁻¹ and the kcat/Km [18] was 12000 M⁻¹ s⁻¹. It also gave a Km [19] of 180 µM, a kcat [19] of 10.7 s⁻¹ and a kcat/Km [19] of 59700 M⁻¹ s⁻¹. It also gave a Km [20] of 254 µM, a kcat [20] of 5.93 s⁻¹ and a kcat/Km [20] of 23400 M⁻¹ s⁻¹. It also gave a Km [21] of 691 µM, a kcat [21] of 1.52 s⁻¹ and a kcat/Km [21] of 2200 M⁻¹ s⁻¹. The Km [22] was 346 µM, the kcat [22] was 3.67 s⁻¹ and the kcat/Km [22] was 10600 M⁻¹ s⁻¹. For the same protein, the Km [23] was 116 µM, the kcat [23] was 3.37 s⁻¹ and the kcat/Km [23] was 29100 M⁻¹ s⁻¹. For the same protein, the Km [24] was 105 µM, the kcat [24] was 2.47 s⁻¹ and the kcat/Km [24] was 23500 M⁻¹ s⁻¹. It also gave a Km [25] of 106 µM, a kcat [25] of 3.57 s⁻¹ and a kcat/Km [25] of 33600 M⁻¹ s⁻¹. It also gave a Km [26] of 308 µM, a kcat [26] of 3.73 s⁻¹ and a kcat/Km [26] of 12200 M⁻¹ s⁻¹. It also gave a Km [27] of 86 µM, a kcat [27] of 1.13 s⁻¹ and a kcat/Km [27] of 13100 M⁻¹ s⁻¹. The Km [28] was 443 µM, the kcat [28] was 1.4 s⁻¹ and the kcat/Km [28] was 3180 M⁻¹ s⁻¹. It also gave a Km [29] of 98 µM, a kcat [29] of 2.92 s⁻¹ and a kcat/Km [29] of 29700 M⁻¹ s⁻¹. It also gave a Km [30] of 220 µM, a kcat [30] of 3.02 s⁻¹ and a kcat/Km [30] of 13700 M⁻¹ s⁻¹.
